Measured values taken from ChEMBL document CHEMBL3108729, “Design, synthesis and anticonvulsant evaluation of N-(benzo[d]thiazol-2-ylcarbamoyl)-2-methyl-4-oxoquinazoline-3(4H)-carbothioamide derivatives: a hybrid pharmacophore approach” (Eur J Med Chem, 2013).

Tests used:
Rattus norvegicus [1] = experiment: Anticonvulsant activity in Wistar rat assessed as inhibition of GABA-induced seizures measuring minimum GABA level per 100 mg whole brain required for 50 % inhibition at 30 mg/kg, po for 7 days (reference value: 51.5 +/- 2.60 ug/100 mg brain); assay type: functional
How it was run: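 Adult Wistar rats in groups of six were dosed orally at 30 mg/kg for 7 days. Whole-brain GABA was then measured enzymatically in ethanol extracts as µg/100 mg tissue. Values are mean ± SEM of six rats versus control (Student's t test).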

[2] = Protective index, ratio of TD50 for neurotoxicity to ED50 for protection against maximal electroshock-induced seizure in albino rat after 4 hrs; assay type: toxicity, organism-based; conditions: in vivo, read-out: Ratio TD50/ED50
How it was run: (§1)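 Rats received oral doses in groups of eight at the time of peak effect, with at least three points in the 10–90% range for seizure protection or minimal neurotoxicity. ED50, TD50 and 95% confidence intervals were computed by regression, and PI was calculated as TD50/ED50.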

Mus musculus [3] = experiment: Anticonvulsant activity in ip dosed albino mouse assessed as protection against AMPA-induced tonic phase of seizures after 30 mins; assay type: functional; conditions: 0.5 h
How it was run: (§2)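 Mice were dosed i.p. over 10–100 µmol/kg. After 30 min, AMPA was injected i.c.v. into a lateral ventricle under ether anaesthesia, at 9.7 nmol for clonus or 11.7 nmol for forelimb tonic extension. Mice were observed singly for 30 min. ED50 values with 95% confidence limits were derived from dose–response data.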

Rattus norvegicus [4] = experiment: Anticonvulsant activity in Wistar rat assessed as inhibition of GABA-induced seizures measuring minimum GABA level per 100 mg whole brain required for 50 % inhibition at 100 mg/kg, ip as single dose measured after 2 hrs (reference value: 46.4 +/- 5.50 ug/100 mg brain); assay type: functional; conditions: route intraperitoneal
Mus musculus [5] = experiment: Anticonvulsant activity in ip dosed albino mouse assessed as protection against 6 Hz electroshock-induced seizures after 2 hrs; assay type: functional
Rattus norvegicus [6] = experiment: Hepatotoxicity in albino rat assessed as change in SGPT level at 30 mg/kg, po for 14 days (reference value: 46.1+/-5.25 units/ml); assay type: toxicity, organism-based; design: dose 30 mg/kg, route oral; conditions: in vivo, 336 h
[7] = Protective index, ratio of TD50 for neurotoxicity to ED50 for protection against pentylenetetrazole-induced seizure in albino rat after 4 hrs; assay type: toxicity, organism-based; conditions: in vivo, read-out: Ratio TD50/ED50; how it was run: as §1
Rattus norvegicus [8] = experiment: Hepatotoxicity in albino rat assessed as change in SGOT level at 30 mg/kg, po for 14 days (reference value: 74.2+/-5.95 units/ml); assay type: toxicity, organism-based; design: dose 30 mg/kg, route oral; conditions: in vivo, 336 h
[9] = Neurotoxicity in po dosed albino rat after 4 hrs; assay type: toxicity, organism-based; conditions: in vivo
Mus musculus [10] = experiment: Anticonvulsant activity in ip dosed albino mouse assessed as protection against AMPA-induced clonic phase of seizures after 30 mins; assay type: functional; conditions: 0.5 h; how it was run: as §2
Mus musculus [11] = experiment: Anticonvulsant activity in ip dosed albino mouse assessed as protection against maximal electroshock-induced seizures after 4 hrs; assay type: functional; conditions: read-out: MED
Mus musculus [12] = experiment: Anticonvulsant activity in ip dosed albino mouse assessed as protection against maximal electroshock-induced seizures after 0.5 hrs; assay type: functional; conditions: read-out: MED
Rattus norvegicus [13] = experiment: Anticonvulsant activity in po dosed albino rat assessed as protection against pentylenetetrazole-induced seizure after 4 hrs; assay type: functional
Mus musculus [14] = experiment: Neurotoxicity in ip dosed albino mouse after 4 hrs by rotorod test; assay type: toxicity, organism-based; conditions: in vivo
How it was run: (§3)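 Swiss mice, four per dose, received 30, 100 or 300 mg/kg i.p. and were placed on a rotorod at 0.5 and 4 h. Neurotoxicity meant failure to keep balance for 1 min. The value reported is the minimum dose affecting half or more of the mice.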

Rattus norvegicus [15] = experiment: Anticonvulsant activity in po dosed albino rat assessed as protection against maximal electroshock-induced seizures after 4 hrs; assay type: functional
Mus musculus [16] = experiment: Neurotoxicity in ip dosed albino mouse after 0.5 hrs by rotorod test; assay type: toxicity, organism-based; conditions: in vivo; how it was run: as §3

Cc1nc2ccccc2c(=O)n1C(=S)NC(=O)Nc1nc2ccc(Cl)cc2s1
GABA level (Rattus norvegicus [1]): 111 µg/100 mg brain | selectivity ratio at 4 h [2]: > 17 | ED50 (Mus musculus [3]): 56.9 µmol/kg | GABA level (Rattus norvegicus [4]): 92.1 µg/100 mg brain | ED50 (Mus musculus [5]): 1230 µmol/kg | Activity (Rattus norvegicus [6]): 48.5 U/ml | selectivity ratio at 4 h [7]: > 3.4 | Activity (Rattus norvegicus [8]): 71.2 U/ml | TD50 at 4 h [9]: > 2500 µmol/kg | ED50 (Mus musculus [10]): 70.3 µmol/kg | minimal effective dose (Mus musculus [11]): 100 mg/kg | minimal effective dose (Mus musculus [12]): 30 mg/kg | ED50 (Rattus norvegicus [13]): 722 µmol/kg | MTC (Mus musculus [14]): 300 mg/kg | ED50 (Rattus norvegicus [15]): 142 µmol/kg | MTC (Mus musculus [16]): 300 mg/kg
